# Numbered stars: 1 amine (or outer) side, 2 acyl side, 3 side chain; on linkers, the order of the positions; unused ones are H or OH. Bridge positions count the residues as written; N and C are the ends. Square brackets hold non-standard residues; d marks the D form. Peptide text beside a SMILES is read from it. * marks the point of attachment. X5 = CC(C)CCNCCC[C@H](N[*:1])C(=O)[*:2]; Ala(2-furyl) = N[C@@H](Cc1ccco1)C(=O)O; Ala(cPent) = N[C@@H](CC1CCCC1)C(=O)O; Bta = N[C@@H](Cc1csc2ccccc12)C(=O)O; Orn(iPr) = CC(C)NCCC[C@H](N)C(=O)O; Dab(iPr) = CC(C)NCC[C@H](N)C(=O)O; 3Pal = N[C@@H](Cc1cccnc1)C(=O)O; Aad = N[C@@H](CCCC(=O)O)C(=O)O; Cha = N[C@@H](CC1CCCCC1)C(=O)O; Orn = NCCC[C@H](N)C(=O)O; Dab = NCC[C@H](N)C(=O)O; Ac4c = NC1(C(=O)O)CCC1; N(Me)OMe = CON(C)*; X3 = OCCOCCN*; NHOH = ON*
# What was measured:
# [1] = biological target: Vasopressin V1a/V2 (Homo sapiens) (UniProt P30518+P37288); assay: Selectivity ratio of EC50 for human vasopressin V2 receptor to EC50 for human vasopressin V1a receptor
# Vasopressin V1a receptor = Vasopressin V1a receptor (Homo sapiens, UniProt P37288); assay: Agonist activity at recombinant human vasopressin V1a receptor expressed in HEK293 cells by luciferase reporter gene assay; assay type: functional, cell-based
# Vasopressin V1b receptor = biological target: T1, Vasopressin V1b receptor (Homo sapiens, UniProt P47901); assay: Agonist activity at recombinant human vasopressin V1b receptor expressed in Flp-In-293 cells by luciferase reporter gene assay; assay type: functional, cell-based
# T1 sequence (P47901 whole entry): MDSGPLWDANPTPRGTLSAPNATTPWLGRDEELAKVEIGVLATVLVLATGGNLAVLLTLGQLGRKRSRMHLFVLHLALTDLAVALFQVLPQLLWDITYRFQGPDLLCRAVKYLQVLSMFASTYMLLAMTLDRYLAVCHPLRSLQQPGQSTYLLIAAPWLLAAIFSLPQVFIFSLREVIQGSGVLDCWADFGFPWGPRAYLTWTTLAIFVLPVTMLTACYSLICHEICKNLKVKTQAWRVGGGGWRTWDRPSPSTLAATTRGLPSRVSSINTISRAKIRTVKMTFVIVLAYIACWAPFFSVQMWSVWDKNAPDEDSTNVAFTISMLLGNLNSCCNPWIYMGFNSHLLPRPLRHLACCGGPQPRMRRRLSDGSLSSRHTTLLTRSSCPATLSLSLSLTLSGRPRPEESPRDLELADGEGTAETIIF
# Outline: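 Reporter gene assays in HEK293 cells transiently cotransfected with V1a (human or rat) or human V2 receptor vector plus NFAT-luciferase (V1a) or CRE-luciferase (V2) reporter; V1b in Flp-In-293 stably expressing receptor, OT in CHO-K1 stably expressing receptor, both transiently transfected with NFAT-luciferase. Two days post-transfection, peptides added for 5 h at 37 °C, lysis with luciferin, luminescence read.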
# Vasopressin V2 receptor = Vasopressin V2 receptor (Homo sapiens, UniProt P30518); assay: Agonist activity at recombinant human vasopressin V2 receptor expressed in HEK293 cells by luciferase reporter gene assay; assay type: functional, cell-based
# Oxytocin receptor = biological target: T2, Oxytocin receptor (Homo sapiens, UniProt P30559); assay: Agonist activity at human OT receptor expressed in CHO-K1 cells by luciferase reporter gene assay; assay type: functional, cell-based
# T2 sequence (P30559 whole entry): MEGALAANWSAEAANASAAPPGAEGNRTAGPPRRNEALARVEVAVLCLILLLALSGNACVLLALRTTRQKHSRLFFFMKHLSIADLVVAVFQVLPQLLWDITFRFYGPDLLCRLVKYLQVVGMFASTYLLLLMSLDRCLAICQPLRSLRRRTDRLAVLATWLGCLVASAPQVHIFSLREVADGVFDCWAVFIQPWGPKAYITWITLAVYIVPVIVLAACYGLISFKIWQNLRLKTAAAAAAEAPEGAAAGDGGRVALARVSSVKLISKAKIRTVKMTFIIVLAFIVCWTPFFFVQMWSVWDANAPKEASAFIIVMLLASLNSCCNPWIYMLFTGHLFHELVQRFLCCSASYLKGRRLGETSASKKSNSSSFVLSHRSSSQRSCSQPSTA
# Homo sapiens [2] = organism: Homo sapiens; assay: Selectivity ratio of EC50 for human vasopressin V1b receptor to EC50 for human vasopressin V1a receptor
# Homo sapiens [3] = organism: Homo sapiens; assay: Selectivity ratio of EC50 for human oxytocin receptor to EC50 for human vasopressin V1a receptor
# Sequence of Vasopressin V2 receptor (P30518 whole entry): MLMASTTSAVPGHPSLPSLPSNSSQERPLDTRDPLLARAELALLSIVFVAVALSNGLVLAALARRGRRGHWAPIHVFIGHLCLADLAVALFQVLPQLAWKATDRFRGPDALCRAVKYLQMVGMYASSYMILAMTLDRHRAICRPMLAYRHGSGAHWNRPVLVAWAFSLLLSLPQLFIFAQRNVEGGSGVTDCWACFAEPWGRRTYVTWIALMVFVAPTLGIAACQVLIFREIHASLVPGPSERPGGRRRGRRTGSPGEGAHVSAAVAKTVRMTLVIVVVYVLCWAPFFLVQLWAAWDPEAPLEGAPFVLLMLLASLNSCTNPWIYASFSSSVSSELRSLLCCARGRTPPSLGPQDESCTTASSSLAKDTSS
# Sequence of Vasopressin V1a/V2 (Homo sapiens) (P30518 whole entry, looked up): as the sequence (P30518 whole entry) above
# Sequence of Vasopressin V1a/V2 (Homo sapiens) (P37288 whole entry, looked up): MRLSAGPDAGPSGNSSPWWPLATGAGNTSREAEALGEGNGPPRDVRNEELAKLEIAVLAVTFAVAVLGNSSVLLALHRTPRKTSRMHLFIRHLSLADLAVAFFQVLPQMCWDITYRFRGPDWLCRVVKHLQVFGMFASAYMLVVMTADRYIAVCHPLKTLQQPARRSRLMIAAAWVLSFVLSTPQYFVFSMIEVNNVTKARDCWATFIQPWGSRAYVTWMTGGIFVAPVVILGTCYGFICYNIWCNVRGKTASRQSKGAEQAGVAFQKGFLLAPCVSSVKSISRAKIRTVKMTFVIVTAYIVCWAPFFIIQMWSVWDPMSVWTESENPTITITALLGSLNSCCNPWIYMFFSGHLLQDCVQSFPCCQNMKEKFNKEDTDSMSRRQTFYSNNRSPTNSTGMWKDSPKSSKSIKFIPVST
# Sequence of Vasopressin V1a receptor (P37288 whole entry): as the sequence (P37288 whole entry, looked up) above
SMILES,Ratio EC50 [1],EC50 (Vasopressin V1a receptor; read-out: EC50),EC50 (Vasopressin V1b receptor; read-out: EC50),"EC50 (Vasopressin V2 receptor; hek293, read-out: EC50)",EC50 (Vasopressin V2 receptor; read-out: pEC50 (converted)),"EC50 (Oxytocin receptor; cho-k1, read-out: EC50)",EC50 (Oxytocin receptor; read-out: pEC50 (converted)),Ratio EC50 (Homo sapiens [2]),Ratio EC50 (Homo sapiens [3]),EC50 (Vasopressin V2 receptor; read-out: EC50),EC50 (Oxytocin receptor; read-out: EC50),"EC50 (Vasopressin V1a receptor; hek293, read-out: EC50)",EC50 (Vasopressin V1a receptor; read-out: pEC50 (converted)),"EC50 (Vasopressin V1b receptor; flp-in-293, read-out: EC50)",EC50 (Vasopressin V1b receptor; read-out: pEC50 (converted))
CC[C@H](C)[C@@H]1NC(=O)[C@H](Cc2ccccc2)NC(=O)[C@@H](N)CSSC[C@@H](C(=O)N2CCC[C@H]2C(=O)N[C@@H](CCCN)C(=O)NCC(N)=O)NC(=O)[C@H](CC(N)=O)NC(=O)[C@H](CCC(=O)N(C)OC)NC1=O (H-CFIE(N(Me)OMe)NCP[Orn]G-NH2; disulfide 1-6),17,69 nM,540 nM,,,> 10 µM,> 10 µM,7.8,> 140,1.2 µM,,,,,
CC[C@H](C)[C@@H]1NC(=O)[C@H](Cc2ccco2)NC(=O)[C@@H](N)CSSC[C@@H](C(=O)N2CCC[C@H]2C(=O)N[C@@H](CCCNC(C)C)C(=O)NCC(N)=O)NC(=O)[C@H](CC(N)=O)NC(=O)[C@H](CC(N)=O)NC1=O (H-C[Ala(2-furyl)]INNCP[Orn(iPr)]G-NH2; disulfide 1-6),> 660,15 nM,1800 nM,> 10 µM,> 10 µM,,,120,64,,0.97 µM,,,,
CC[C@H](C)[C@@H]1NC(=O)[C@H](Cc2cccnc2)NC(=O)[C@@H](N)CSSC[C@@H](C(=O)N2CCC[C@H]2C(=O)N[C@@H](CCN)C(=O)NCC(N)=O)NC(=O)[C@H](CC(N)=O)NC(=O)[C@H](CCC(N)=O)NC1=O (H-C[3Pal]IQNCP[Dab]G-NH2; disulfide 1-6),> 330,30 nM,200 nM,> 10 µM,> 10 µM,> 10 µM,> 10 µM,6.6,> 330,,,,,,
CC[C@H](C)[C@@H]1NC(=O)[C@H](Cc2ccccc2)NC(=O)[C@@H](N)CSSC[C@@H](C(=O)N2CCC[C@H]2C(=O)N[C@@H](CCCNCCC(C)C)C(=O)NCC(N)=O)NC(=O)[C@H](CC(N)=O)NC(=O)[C@H](CCC(N)=O)NC1=O (H-CFIQNCP[X5]G-NH2; disulfide 1-6),230,0.82 nM,100 nM,,,,,120,53,0.19 µM,0.044 µM,,,,
CC[C@H](C)[C@@H]1NC(=O)[C@H](CC2CCCCC2)NC(=O)[C@@H](N)CSSC[C@@H](C(=O)N2CCC[C@H]2C(=O)N[C@@H](CCCN)C(=O)NCC(N)=O)NC(=O)[C@H](CC(N)=O)NC(=O)[C@H](CC(N)=O)NC1=O (H-C[Cha]INNCP[Orn]G-NH2; disulfide 1-6),> 3100,3.2 nM,140 nM,> 10 µM,> 10 µM,> 10 µM,> 10 µM,43,> 3100,,,,,,
CC[C@H](C)[C@@H]1NC(=O)[C@H](Cc2ccccc2)NC(=O)[C@@H](N)CSSC[C@@H](C(=O)N2CCC[C@H]2C(=O)N[C@@H](CCNC(C)C)C(=O)NCC(N)=O)NC(=O)[C@H](CC(N)=O)NC(=O)[C@H](CCCC(N)=O)NC1=O (H-CFI[Aad](NH2)NCP[Dab(iPr)]G-NH2; disulfide 1-6),61,18 nM,960 nM,,,> 10 µM,> 10 µM,53,> 550,1.1 µM,,,,,
CC[C@H](C)[C@@H]1NC(=O)[C@H](C)NC(=O)[C@@H](N)CSSC[C@@H](C(=O)N2CCC[C@H]2C(=O)N[C@@H](CCN)C(=O)NCC(N)=O)NC(=O)[C@H](CC(N)=O)NC(=O)[C@H](CCC(N)=O)NC1=O (H-CAIQNCP[Dab]G-NH2; disulfide 1-6),,,,> 10 µM,> 10 µM,> 10 µM,> 10 µM,,,,,> 1000 nM,> 1000 nM,> 10000 nM,> 10000 nM
CC[C@H](C)[C@@H]1NC(=O)[C@H](Cc2csc3ccccc23)NC(=O)[C@@H](N)CSSC[C@@H](C(=O)N2CCC[C@H]2C(=O)N[C@@H](CCN)C(=O)NCC(N)=O)NC(=O)[C@H](CC(N)=O)NC(=O)[C@H](CCC(N)=O)NC1=O (H-C[Bta]IQNCP[Dab]G-NH2; disulfide 1-6),,,360 nM,> 10 µM,> 10 µM,> 10 µM,> 10 µM,,,,,> 1000 nM,> 1000 nM,,

# Now from value to molecule:
Ratio EC50 [1],EC50 (Vasopressin V1a receptor; read-out: EC50),EC50 (Vasopressin V1b receptor; read-out: EC50),"EC50 (Vasopressin V2 receptor; hek293, read-out: EC50)",EC50 (Vasopressin V2 receptor; read-out: pEC50 (converted)),"EC50 (Oxytocin receptor; cho-k1, read-out: EC50)",EC50 (Oxytocin receptor; read-out: pEC50 (converted)),Ratio EC50 (Homo sapiens [2]),Ratio EC50 (Homo sapiens [3]),EC50 (Vasopressin V2 receptor; read-out: EC50),EC50 (Oxytocin receptor; read-out: EC50),"EC50 (Vasopressin V1a receptor; hek293, read-out: EC50)",EC50 (Vasopressin V1a receptor; read-out: pEC50 (converted)),"EC50 (Vasopressin V1b receptor; flp-in-293, read-out: EC50)",EC50 (Vasopressin V1b receptor; read-out: pEC50 (converted)),SMILES
> 1200,7.7 nM,120 nM,> 10 µM,> 10 µM,> 10 µM,> 10 µM,15,> 1200,,,,,,,CC[C@H](C)[C@@H]1NC(=O)[C@H](CC2CCCC2)NC(=O)[C@@H](N)CSSC[C@@H](C(=O)N2CCC[C@H]2C(=O)N[C@@H](CCCN)C(=O)NCC(N)=O)NC(=O)[C@H](CC(N)=O)NC(=O)[C@H](CC(N)=O)NC1=O (H-C[Ala(cPent)]INNCP[Orn]G-NH2; disulfide 1-6)
> 1200,7.9 nM,110 nM,> 10 µM,> 10 µM,> 10 µM,> 10 µM,13,> 1200,,,,,,,CC[C@H](C)[C@@H]1NC(=O)C2(CCC2)NC(=O)[C@@H](N)CSSC[C@@H](C(=O)N2CCC[C@H]2C(=O)N[C@@H](CCCN)C(=O)NCC(N)=O)NC(=O)[C@H](CC(N)=O)NC(=O)[C@H](CC(N)=O)NC1=O (H-C[Ac4c]INNCP[Orn]G-NH2; disulfide 1-6)
35,6 nM,59 nM,,,,0.174 µM,9.8,> 1600,0.21 µM,> 10 µM,,,,,CC[C@H](C)[C@@H]1NC(=O)[C@H](Cc2ccccc2)NC(=O)[C@@H](N)CSSC[C@@H](C(=O)N2CCC[C@H]2C(=O)N[C@@H](CCCN)C(=O)NCC(N)=O)NC(=O)[C@H](CC(N)=O)NC(=O)[C@H](CCC(=O)NC)NC1=O (H-CFIE(NHMe)NCP[Orn]G-NH2; disulfide 1-6)
14,12 nM,70 nM,,,> 10 µM,> 10 µM,5.8,> 830,0.17 µM,,,,,,CC[C@H](C)[C@@H]1NC(=O)[C@H](Cc2ccccc2)NC(=O)[C@@H](N)CSSC[C@@H](C(=O)N2CCC[C@H]2C(=O)N[C@@H](CCCN)C(=O)NCC(N)=O)NC(=O)[C@H](CC(N)=O)NC(=O)[C@H](CCC(=O)NO)NC1=O (H-CFIE(NHOH)NCP[Orn]G-NH2; disulfide 1-6)
> 2000,4.8 nM,41 nM,> 10 µM,> 10 µM,> 10 µM,> 10 µM,8.5,> 2000,,,,,,,CC[C@H](C)[C@@H]1NC(=O)[C@H](Cc2ccccc2)NC(=O)[C@@H](N)CSSC[C@@H](C(=O)N2CCC[C@H]2C(=O)N[C@@H](CCCN)C(=O)NCC(N)=O)NC(=O)[C@H](CC(N)=O)NC(=O)[C@H](CC(=O)NCCOCCO)NC1=O (H-CFID(X3)NCP[Orn]G-NH2; disulfide 1-6)
,0.23 nM,56 nM,,,,,,,,0.0033 µM,,,,,CC[C@H](C)[C@@H]1NC(=O)[C@H](Cc2ccc(O)cc2)NC(=O)[C@@H](N)CSSC[C@@H](C(=O)N2CCC[C@H]2C(=O)N[C@@H](CCCN)C(=O)NCC(N)=O)NC(=O)[C@H](CC(N)=O)NC(=O)[C@H](CCC(N)=O)NC1=O
> 6200,1.6 nM,18 nM,> 10 µM,> 10 µM,> 10 µM,> 10 µM,11,> 6200,,,,,,,CC[C@H](C)[C@@H]1NC(=O)[C@H](CC2CCCCC2)NC(=O)[C@@H](N)CSSC[C@@H](C(=O)N2CCC[C@H]2C(=O)N[C@@H](CCN)C(=O)NCC(N)=O)NC(=O)[C@H](CC(N)=O)NC(=O)[C@H](CC(N)=O)NC1=O (H-C[Cha]INNCP[Dab]G-NH2; disulfide 1-6)

# — ChEMBL document CHEMBL1817572, “New, potent, selective, and short-acting peptidic V1a receptor agonists” (J Med Chem, 2011)
